Results reported in ChEMBL document CHEMBL5252513, “Identification of a Benzoisoxazoloazepine Inhibitor (CPI-0610) of the Bromodomain and Extra-Terminal (BET) Family as a Candidate for Human Clinical Trials” (J Med Chem, 2016).
pIC50: −log10 of the molar value. Calls of active or inactive are those of the source. The calls are words filed in the database; no cut-off is given here.

Key:
[1] = target: T1, Transcription intermediary factor 1-alpha (Homo sapiens, UniProt O15164); assay: Displacement of biotinylated JQ1 from TRIM24 bromodomain (unknown origin) incubated for 20 mins by AlphaLISA assay
T1 sequence (O15164 whole entry): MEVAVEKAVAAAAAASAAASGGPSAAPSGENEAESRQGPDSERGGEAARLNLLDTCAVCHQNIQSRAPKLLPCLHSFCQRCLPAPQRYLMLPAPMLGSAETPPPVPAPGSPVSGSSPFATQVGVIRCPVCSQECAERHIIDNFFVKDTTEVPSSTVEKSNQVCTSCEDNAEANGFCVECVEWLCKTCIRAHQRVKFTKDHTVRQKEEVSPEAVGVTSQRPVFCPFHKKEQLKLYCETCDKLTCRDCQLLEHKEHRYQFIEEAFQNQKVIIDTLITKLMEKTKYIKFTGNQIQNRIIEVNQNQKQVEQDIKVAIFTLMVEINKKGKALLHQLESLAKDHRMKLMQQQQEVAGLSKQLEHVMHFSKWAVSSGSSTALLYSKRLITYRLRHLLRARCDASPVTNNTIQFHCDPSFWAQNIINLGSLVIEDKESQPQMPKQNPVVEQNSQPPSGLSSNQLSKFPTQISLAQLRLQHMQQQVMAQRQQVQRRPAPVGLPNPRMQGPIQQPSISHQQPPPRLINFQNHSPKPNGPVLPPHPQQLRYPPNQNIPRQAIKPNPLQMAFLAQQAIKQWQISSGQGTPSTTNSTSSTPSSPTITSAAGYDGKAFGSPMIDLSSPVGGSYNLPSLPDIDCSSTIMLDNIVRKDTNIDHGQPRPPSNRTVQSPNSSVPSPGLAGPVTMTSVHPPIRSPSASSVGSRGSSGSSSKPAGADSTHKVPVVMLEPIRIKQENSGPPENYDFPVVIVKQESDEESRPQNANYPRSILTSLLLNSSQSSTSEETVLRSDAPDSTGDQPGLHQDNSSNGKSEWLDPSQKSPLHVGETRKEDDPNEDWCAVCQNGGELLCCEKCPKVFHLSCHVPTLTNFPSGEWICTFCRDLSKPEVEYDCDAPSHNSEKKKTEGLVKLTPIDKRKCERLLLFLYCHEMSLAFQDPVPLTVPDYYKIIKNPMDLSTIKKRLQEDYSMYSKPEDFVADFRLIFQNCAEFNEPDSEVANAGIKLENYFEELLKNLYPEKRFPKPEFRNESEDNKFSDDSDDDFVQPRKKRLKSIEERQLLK

Peregrin = target: T2, Peregrin (Homo sapiens, UniProt P55201); assay: Binding affinity to BRPF1 bromodomain (unknown origin) incubated for 60 mins by TR-FRET assay
T2 sequence (P55201 whole entry): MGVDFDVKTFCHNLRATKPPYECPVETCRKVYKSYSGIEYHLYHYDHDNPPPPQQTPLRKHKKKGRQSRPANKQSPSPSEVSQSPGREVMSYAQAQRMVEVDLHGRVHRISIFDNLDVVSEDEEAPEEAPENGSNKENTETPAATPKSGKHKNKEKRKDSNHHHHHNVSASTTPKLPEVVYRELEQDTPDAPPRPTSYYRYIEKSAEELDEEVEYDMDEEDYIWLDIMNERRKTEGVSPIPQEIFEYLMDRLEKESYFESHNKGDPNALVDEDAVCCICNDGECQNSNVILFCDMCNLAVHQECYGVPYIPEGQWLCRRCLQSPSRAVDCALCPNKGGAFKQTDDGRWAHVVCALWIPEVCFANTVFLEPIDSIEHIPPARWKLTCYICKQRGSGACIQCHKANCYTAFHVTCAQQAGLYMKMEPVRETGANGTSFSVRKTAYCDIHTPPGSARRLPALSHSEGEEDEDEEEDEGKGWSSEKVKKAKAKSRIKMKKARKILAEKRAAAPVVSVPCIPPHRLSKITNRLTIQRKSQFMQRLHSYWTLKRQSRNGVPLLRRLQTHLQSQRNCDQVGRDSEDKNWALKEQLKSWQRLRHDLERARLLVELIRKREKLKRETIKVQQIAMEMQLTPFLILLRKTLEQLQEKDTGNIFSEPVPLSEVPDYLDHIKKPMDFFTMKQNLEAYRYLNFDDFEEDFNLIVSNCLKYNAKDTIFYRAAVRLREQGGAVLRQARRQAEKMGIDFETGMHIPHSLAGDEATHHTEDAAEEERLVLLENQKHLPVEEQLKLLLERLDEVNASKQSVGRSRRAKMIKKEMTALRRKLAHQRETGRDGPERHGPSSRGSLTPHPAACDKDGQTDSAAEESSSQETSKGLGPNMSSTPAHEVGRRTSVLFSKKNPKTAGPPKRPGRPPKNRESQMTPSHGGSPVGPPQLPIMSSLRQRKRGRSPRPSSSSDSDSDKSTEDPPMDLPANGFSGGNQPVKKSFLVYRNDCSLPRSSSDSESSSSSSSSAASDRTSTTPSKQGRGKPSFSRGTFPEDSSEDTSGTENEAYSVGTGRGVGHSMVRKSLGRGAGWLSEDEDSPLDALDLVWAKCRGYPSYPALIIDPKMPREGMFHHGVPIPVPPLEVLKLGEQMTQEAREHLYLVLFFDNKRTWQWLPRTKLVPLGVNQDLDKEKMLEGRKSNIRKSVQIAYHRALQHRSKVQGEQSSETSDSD

MV4-11 = assay: In vivo inhibition of BRD4 in human MV4-11 cells xenografted in BALB/c mouse assessed as reduction in cellular MYC mRNA expression level in tumor at 15 mg/kg,sc BID and measured at 4 hrs by PCR anlaysis; type: functional, organism-based
Procedure, shortened: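 Pharmacodynamic study in MV-4-11 AML mouse xenograft. Dosing was 15 mg/kg subcutaneous twice daily. At 4, 8 and 12 h after the second dose, MYC mRNA was measured against vehicle, and compound levels were measured in plasma and tumor. Free plasma concentration was estimated alongside total levels.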

[2] = Toxicity in rat assessed as lymphoid depletion at 2 to 20 mg/kg,po QD consecutive for 14 days followed by 2 weeks recovery period; type: organism-based; settings: in vivo, 336 h, dose 2-20 mg/kg, time 14 day
Procedure, shortened: (§1)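 Oral suspension given once daily for 14 consecutive days (rat 2, 6, 20 mg/kg; dog 2, 4, 6 mg/kg) in dose range-finding and GLP repeat-dose studies, GLP arms with an added 2-week recovery period; histopathology and clinical pathology findings recorded.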

[3] = AUC (0 to infinity) in mouse at 30 mg/kg,po; type: ADME, organism-based; parameters: dose 30 mg/kg, route po; settings: in vivo
[4] = Toxicity in dog assessed as to mild to moderate hyperglycemia at 2 to 6 mg/kg,po QD consecutive for 14 days followed by 2 weeks recovery period; type: organism-based, Canis lupus familiaris; settings: in vivo, 336 h, dose 2-6 mg/kg, time 14 day; procedure, shortened: as §1
[5] = Unbound clearance in dog at 0.5 mg/kg,iv; type: ADME, organism-based, Canis lupus familiaris; settings: in vivo
[6] = Toxicity against BALB/c mouse plasma xenografted with human MV4-11 cells assessed as body weight loss at 30 mg/kg,po BID for 28 days; type: organism-based; settings: in vivo, 672 h, time 28 day
Procedure, shortened: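 Body weight change (%) followed in MV-4-11 AML mouse xenograft during 28 days of oral single-agent dosing (30 mg/kg once or twice daily, 60 mg/kg once daily), vehicle PO BID as control.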

[7] = AUC (0 to infinity) in mouse at 10 mg/kg,sc; type: ADME, organism-based; parameters: dose 10 mg/kg, route sc; settings: in vivo

- pIC50 [1]: < 4.70
- pIC50 (Peregrin): < 4.70
- AUC(0-inf) [3]: 101 µM·h
- CL free [5]: 46.7 mL/min/kg
- AUC(0-inf) [7]: 49 µM·h
SMILES: Cc1noc2c1-c1ccccc1C(c1ccc(Cl)cc1)=N[C@H]2CC(N)=O [PELABRESIB]
- inhibition (MV4-11): Active
- Activity [2]: Toxic
- Activity [4]: Toxic
- Activity [6]: Non-Toxic
